Experimental findings from ChEMBL document CHEMBL1811823, “Quinazolinone linked pyrrolo[2,1-c][1,4]benzodiazepine (PBD) conjugates: Design, synthesis and biological evaluation as potential anticancer agents” (2010) are described below.

The structures appear in SMILES notation. A value given as a limit tells only on which side of the number the result lay.

Assay [1] relates to PC-3. The assay is described as follows: Growth inhibition of human PC3 cells after 48 hrs by SRB assay. Type of assay: functional. The settings on record: PC-3, 48 h. The essentials: (§1)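 Cells grown in RPMI 1640 with 10% FBS and 2 mM L-glutamine, plated at densities set by doubling time, pre-incubated 24 h at 37 °C/5% CO2. Drug tested at 0.1, 1, 10 and 100 µM in triplicate wells for 48 h continuous exposure. Cells fixed with cold TCA (final 10%) 60 min at 4 °C, stained with 0.4% SRB, dye eluted in 10 mM Tris. Absorbance read at 540 nm (690 nm reference); percent growth calculated relative to control wells.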
Background: Sulforhodamine B stains cellular protein and so reports cell mass.

For assay [2], the system named is A549. Put plainly: Growth inhibition of human A549 cells after 48 hrs by SRB assay. Type of assay: functional. The settings on record: A549, 48 h. The essentials: as §1
Assay [3] relates to ZR-75-1. Put plainly: Growth inhibition of human ZR-75-1 cells after 48 hrs by SRB assay. Format: functional. The settings on record: ZR-75-1, 48 h. The essentials:
(§2)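 SRB assay with 48 h continuous exposure. Cells were grown in RPMI 1640 with 10% FBS and 2 mM L-glutamine and preincubated 24 h at 37 °C, 5% CO2. Compounds were tested at four concentrations (0.1, 1, 10, 100) in triplicate wells. Cells were fixed with cold TCA (10% final) for 60 min at 4 °C, stained 20 min with 0.4% SRB in 1% acetic acid, and the dye eluted with 10 mM Tris. A540 was read against a 690 nm reference. Percent growth is relative to control wells on each plate.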

The test system of assay [4] is KB. Put plainly: Growth inhibition of human KB cells after 48 hrs by SRB assay. Type of assay: functional. In outline: as §1
A short description of assay [5]: Growth inhibition of human DWD cells after 48 hrs by SRB assay. Type of assay: functional. In outline: as §1
Assay [6] is described as follows: Growth inhibition of human Gurav cells after 48 hrs by SRB assay. Type of assay: functional. In outline:
as §1

In assay [7] the test system is SiHa. Put plainly: Growth inhibition of human SiHa cells after 48 hrs by SRB assay. Type of assay: functional. The essentials: as §2
In assay [8] the test system is MCF7. Put plainly: Growth inhibition of human MCF7 cells after 48 hrs by SRB assay. The conditions noted are these: MCF7, 48 h. Format: functional. The essentials:
as §1

Assay [9] concerns HOP-62. Put plainly: Growth inhibition of human HOP62 cells after 48 hrs by SRB assay. The settings on record: HOP-62, 48 h. Type of assay: functional. In outline: as §1
The test system of assay [10] is Nucleic Acid. The assay is described as follows: Binding affinity to calf thymus DNA assessed as change in melting temperature at 20 uM at pH 7 incubated for 18 hrs at 37 degC by thermal denaturation assay. The conditions noted are these: Bos taurus. Type of assay: nucleic-acid assay. The essentials:
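CT-DNA (100 µM in phosphate) with 20 µM ligand, 1:5 [PBD]/[DNA], in 10 mM sodium phosphate/1 mM Na2EDTA buffer pH 7.00. Ligand added from methanol solution; incubated at 37 °C for 0 or 18 h. A260 monitored while heating 1 °C/min over 40–90 °C. Tm taken from d(A260)/dT maxima; ΔTm = Tm(DNA+PBD) − Tm(DNA alone). Values are means of at least three determinations, corrected for methanol cosolvent.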

Assay [11] has as its system A2780. The assay is described as follows: Growth inhibition of human A2780 cells after 48 hrs by SRB assay. Format: functional. The conditions noted are these: A2780, 48 h. The essentials:
as §1

Assay [12] concerns COLO 205. The assay is described as follows: Growth inhibition of human COLO205 cells after 48 hrs by SRB assay. Type of assay: functional. The conditions noted are these: COLO 205, 48 h. In outline:
as §1

For the compound `COc1cc2c(cc1OCCCCOc1ccc3nc(C)n(-c4ccc(I)cc4C)c(=O)c3c1)N=C[C@@H]1CCCN1C2=O`, the GI50 – broadly, the concentration that inhibits growth by half – in assay [1] is 170 nM; in [2], 170 nM; in assay [3] it was 160 nM; in assay [4], 150 nM; in assay [5], 150 nM; in assay [6], 170 nM. Moreover, the GI50 was 180 nM in [7]; 120 nM in [8]; 170 nM in [9]; 150 nM in assay [11]; 170 nM in assay [12]. The ΔTm – broadly, the change in melting temperature against a reference sample – in assay [10] amounted to 2 °C.

Consider `COc1ccc(-n2c(C)nc3ccc(OCCCCCOc4cc5c(cc4OC)C(=O)N4CCC[C@H]4C=N5)cc3c2=O)cc1`, for which the GI50 is 170 nM in assay [1]; 140 nM in assay [2]; 150 nM in assay [3]; 160 nM in assay [4]; 130 nM in [5]; less than 100 nM in [6]. Further, the GI50 is 180 nM in [7]; less than 100 nM in [8]; 180 nM in assay [9]; 140 nM in assay [11]; 140 nM in assay [12]. The ΔTm in assay [10] was 2.2 °C.

In the case of `COc1cc2c(cc1OCCCCOc1ccc(-n3c(/C=C/c4ccccc4)nc4ccccc4c3=O)cc1)N=C[C@@H]1CCCN1C2=O`, the GI50 in assay [1] stood at 1910 nM; in [2], 2390 nM; in assay [3], 160 nM; in assay [4] it was 2070 nM; in assay [5], 160 nM; in assay [6], 1930 nM. Also, the 50% growth inhibitory concentration (GI50) was found to be 2190 nM in assay [7], 2330 nM in assay [9], 160 nM in assay [11] and 2230 nM in [12]. Besides, the ΔTm in assay [10] is 2.3 °C.

On to `COc1cc2c(cc1OCCCCCOc1ccc(-n3c(/C=C/c4ccccc4)nc4ccccc4c3=O)cc1)N=C[C@@H]1CCCN1C2=O`, for which the GI50 in assay [1] amounted to 1830 nM; in [2], 26200 nM; in assay [3], 150 nM; in [4] it was 2150 nM; in [5] it was 170 nM; in assay [6] it was 1820 nM. Moreover, the GI50 in [7] came out at 2080 nM; in assay [8], 2500 nM; in assay [9], 2310 nM; in [11], 150 nM; in assay [12], 2000 nM. In assay [10], the ΔTm is 2 °C.

Turning to `COc1cc2c(cc1OCCCCOc1ccc3nc(C)n(-c4ccc(Cl)cc4Cl)c(=O)c3c1)N=C[C@@H]1CCCN1C2=O`, the GI50 in assay [1] turned out to be 180 nM; in assay [2] it was 180 nM; in assay [3], 170 nM; in assay [4], 160 nM; in assay [5], 150 nM; in [6], 170 nM. The GI50 in [7] came to 180 nM; in [8], 140 nM; in assay [9], 180 nM; in assay [11], 150 nM; in assay [12] it was 170 nM. Also, in [10], the ΔTm came to 2.3 °C.

Take `COc1cc2c(cc1OCCCCCOc1ccc3nc(C)n(-c4ccc(F)cc4)c(=O)c3c1)N=C[C@@H]1CCCN1C2=O`: the GI50 in assay [1] was found to be 170 nM; in assay [2], 130 nM; in [3], 160 nM; in assay [4] it was 150 nM; in assay [5], 150 nM; in assay [6] it was 130 nM. In addition, the GI50 worked out at 190 nM in [7]; 150 nM in assay [8]; 180 nM in assay [9]; 140 nM in [11]; 150 nM in [12]. Moreover, the ΔTm in [10] was found to be 2.2 °C.

On to `COc1cc2c(cc1OCCCOc1ccc(-n3c(C)nc4ccccc4c3=O)cc1)N=C[C@@H]1CCCN1C2=O`, for which the GI50 in [1] was 130 nM; in assay [2] it was 1480 nM; in assay [3] it was 150 nM; in assay [4], 150 nM; in assay [5], 110 nM; in assay [6] it was 130 nM. In addition, the GI50 amounted to 160 nM in assay [7]; 1830 nM in assay [8]; 160 nM in assay [9]; 100 nM in [11]; 140 nM in assay [12]. In assay [10], the ΔTm was found to be 2 °C.

In the case of `COc1cc2c(cc1OCCCOc1ccc(-n3c(/C=C/c4ccccc4)nc4ccccc4c3=O)cc1)N=C[C@@H]1CCCN1C2=O`, the GI50 in assay [1] was determined as 160 nM; in assay [2], 1880 nM; in assay [3], 160 nM; in assay [4] it was 1780 nM; in assay [5], 140 nM; in assay [6] it was 1850 nM. In addition, the 50% growth inhibitory concentration (GI50) in assay [7] came out at 2000 nM; in assay [8] it was 2030 nM; in assay [9] it was 2150 nM; in assay [11] it was 140 nM; in [12], 2120 nM. In addition, in assay [10], the thermal shift (ΔTm) turned out to be 2 °C.

`COc1cccc2c1C(=O)c1c(O)c3c(c(O)c1C2=O)C[C@@](O)(C(=O)CO)C[C@@H]3O[C@H]1C[C@H](N)[C@H](O)[C@H](C)O1` [DOXORUBICIN]: the 50% growth inhibitory concentration (GI50) in assay [4] stood at 170 nM; in [5], 100 nM; in assay [6], 170 nM; in assay [7], 170 nM; in [8], 170 nM; in assay [9], 140 nM. The GI50 in assay [11] was 160 nM; in assay [12] it was 140 nM.

Regarding `COc1cc2c(cc1OCCCCCOc1ccc3nc(C)n(-c4ccc(I)cc4C)c(=O)c3c1)N=C[C@@H]1CCCN1C2=O`, the GI50 in assay [1] was 160 nM; in [2] it was 160 nM; in assay [3] it was 160 nM; in assay [4] it was 150 nM; in [5], 130 nM; in assay [6], 160 nM. Besides, the GI50 in assay [7] was 170 nM; in assay [8] it was 110 nM; in assay [9], 160 nM; in [11], 140 nM; in [12], 160 nM. In addition, the ΔTm in [10] worked out at 2.1 °C.

As to `COc1cc2c(cc1O)N=C[C@@H]1CCCN1C2=O`, the GI50 in assay [1] was 200 nM; in assay [2], 160 nM; in assay [4] it was 170 nM; in [6] it was 160 nM; in assay [7], 170 nM; in assay [8], 170 nM. Moreover, the GI50 in assay [9] was 150 nM; in [11], 140 nM; in [12] it was 110 nM. Besides, the ΔTm in assay [10] was determined as 0.7 °C.

In the case of `COc1cc2c(cc1OCCCCOc1ccc(-n3c(C)nc4ccccc4c3=O)cc1)N=C[C@@H]1CCCN1C2=O`, the GI50 in assay [1] amounted to 170 nM; in assay [2], 1930 nM; in assay [3] it was 170 nM; in assay [4], 1980 nM; in [5], 1600 nM; in assay [6] it was 1950 nM. Moreover, the GI50 in [7] was determined as 1900 nM; in assay [8], 2300 nM; in assay [9], 1950 nM; in assay [11], 1650 nM; in assay [12] it was 1810 nM. The ΔTm in assay [10] worked out at 2.1 °C.
